Test results from ChEMBL document CHEMBL5724801, “EUbOPEN Chemogenomics Library - Multiplex” (2024).
“And” between values parts separate entries of the source, which are not always exact repeats. Equal values may be shown once.

Tested on: HEK-293T
Experiment: Multiplex assay against HEK293T
Format: toxicity, cell-based
Settings: human
In short: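 Compound was added to live cells that had been stained at seeding with Hoechst33342, BioTracker Green Microtubule Cytoskeleton Dye, MitoTracker Red and Annexin V Alexa Fluor 680, and imaging followed on a CQ1 microscope at 37°C and 5% CO2. CellPathfinder machine-learning gating divided cells into Hoechst high-intensity objects or normal cells, normal cells into healthy, pyknosed or fragmented nuclei, and pyknosed cells into mitotic or apoptotic. Tubulin, mitochondrial-mass and membrane-permeability phenotypes are per cents of healthy-nucleus cells.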

[1] = 12 h, 1 µM, compound concentration 1 uM
[2] = 12 h, 10 µM, compound concentration 10 uM
[3] = 24 h, 1 µM, compound concentration 1 uM
[4] = 24 h, 10 µM, compound concentration 10 uM
[5] = 48 h, 1 µM, compound concentration 1 uM
[6] = 48 h, 10 µM, compound concentration 10 uM

C=CC(=O)Nc1cc(Nc2nccc(-n3cc(CN(C)C)c(-c4ccccc4)n3)n2)c(OC)cc1N1CCOCC1 [LAZERTINIB]
Population Apoptotic (%) [1]: 14.72% and 15.96%
Population Fragmented Nuclei (%) [1]: 1.35% and 8.26%
Population Hoechst High Intensity Objects (%) [1]: 0.67% and 0%
Population Membrane Permeable-Phenotype (%) [1]: 0.77% and 5.88%
Population Mitochondria Different-Phenotype (%) [1]: 33.85% and 11.76%
Population Mitotic Cells (%) [1]: 85.28% and 84.04%
Population Normal (%) [1]: 99.33% and 100%
Population Pyknosed Nuclei (%) [1]: 54.88% and 77.69%
Population Tubulin-Different-Phenotype (%) [1]: 31.54% and 82.35%
Total Cell Count [1]: 299 and 121
Population Apoptotic (%) [2]: 22.22% and 29.59%
Population Fragmented Nuclei (%) [2]: 3.83% and 10%
Population Healthy Nuclei (%) [2]: 22.97% and 8.33%
Population Hoechst High Intensity Objects (%) [2]: 0.48% and 0%
Population Membrane Permeable-Phenotype (%) [2]: 0%
Population Mitochondria Different-Phenotype (%) [2]: 47.92% and 60%
Population Mitotic Cells (%) [2]: 77.78% and 70.41%
Population Normal (%) [2]: 99.52% and 100%
Population Pyknosed Nuclei (%) [2]: 73.21% and 81.67%
Population Tubulin-Different-Phenotype (%) [2]: 75% and 80%
Total Cell Count [2]: 210 and 120
Population Apoptotic (%) [3]: 15.83% and 31.58%
Population Fragmented Nuclei (%) [3]: 1.82% and 4.92%
Population Hoechst High Intensity Objects (%) [3]: 0.45% and 0%
Population Membrane Permeable-Phenotype (%) [3]: 3.41% and 4.76%
Population Mitochondria Different-Phenotype (%) [3]: 36.18% and 52.38%
Population Mitotic Cells (%) [3]: 84.17% and 68.42%
Population Normal (%) [3]: 99.55% and 100%
Population Pyknosed Nuclei (%) [3]: 31.59% and 77.87%
Population Tubulin-Different-Phenotype (%) [3]: 50.85% and 47.62%
Population Apoptotic (%) [4]: 46.43% and 51.06%
Population Fragmented Nuclei (%) [4]: 3.95% and 6.25%
Population Healthy Nuclei (%) [4]: 22.37% and 9.82%
Population Hoechst High Intensity Objects (%) [4]: 1.3% and 0%
Population Membrane Permeable-Phenotype (%) [4]: 1.96% and 0%
Population Mitotic Cells (%) [4]: 53.57% and 48.94%
Population Normal (%) [4]: 98.7% and 100%
Population Pyknosed Nuclei (%) [4]: 73.68% and 83.93%
Population Tubulin-Different-Phenotype (%) [4]: 100% and 54.55%
Total Cell Count [4]: 231 and 112
Population Apoptotic (%) [5]: 12.5% and 24.32%
Population Fragmented Nuclei (%) [5]: 3.16% and 5.04%
Population Healthy Nuclei (%) [5]: 82.41% and 41.73%
Population Hoechst High Intensity Objects (%) [5]: 0.11% and 1.42%
Population Membrane Permeable-Phenotype (%) [5]: 7.11% and 0%
Population Mitochondria Different-Phenotype (%) [5]: 43.78% and 63.79%
Population Mitotic Cells (%) [5]: 87.5% and 75.68%
Population Normal (%) [5]: 99.89% and 98.58%
Population Apoptotic (%) [6]: 50% and 19.23%
Population Fragmented Nuclei (%) [6]: 1.89% and 5.38%
Population Healthy Nuclei (%) [6]: 64.67% and 34.62%
Population Hoechst High Intensity Objects (%) [6]: 0%
Population Membrane Permeable-Phenotype (%) [6]: 9.27% and 0%
Population Mitochondria Different-Phenotype (%) [6]: 73.66% and 40%
Population Mitotic Cells (%) [6]: 50% and 80.77%
Population Normal (%) [6]: 100%
Population Pyknosed Nuclei (%) [6]: 33.44% and 60%
Total Cell Count [6]: 317 and 130

CC(=O)O[C@H]1C(=O)[C@@]2(C)[C@H]([C@H](OC(=O)c3ccccc3)[C@]3(O)C[C@H](OC(=O)[C@H](O)[C@@H](NC(=O)c4ccccc4)c4ccccc4)C(C)=C1C3(C)C)[C@]1(OC(C)=O)CO[C@@H]1C[C@@H]2O [PACLITAXEL]
Population Apoptotic (%) [2]: 41% and 56%
Population Fragmented Nuclei (%) [2]: 7% and 5%
Population Healthy Nuclei (%) [2]: 74% and 64%
Population Hoechst High Intensity Objects (%) [2]: 16% and 14%
Population Membrane Permeable-Phenotype (%) [2]: 0%
Population Mitochondria Different-Phenotype (%) [2]: 79% and 84%
Population Mitotic Cells (%) [2]: 58% and 43%
Population Normal (%) [2]: 83% and 85%
Population Pyknosed Nuclei (%) [2]: 17% and 29%
Population Tubulin-Different-Phenotype (%) [2]: 11% and 16%
Population Apoptotic (%) [4]: 35% and 47%
Population Fragmented Nuclei (%) [4]: 10% and 8%
Population Healthy Nuclei (%) [4]: 70% and 73%
Population Hoechst High Intensity Objects (%) [4]: 16% and 15%
Population Membrane Permeable-Phenotype (%) [4]: 0%
Population Mitochondria Different-Phenotype (%) [4]: 72% and 82%
Population Mitotic Cells (%) [4]: 64% and 52%
Population Normal (%) [4]: 83% and 84%
Population Pyknosed Nuclei (%) [4]: 18% and 17%
Population Tubulin-Different-Phenotype (%) [4]: 8% and 16%
Population Apoptotic (%) [6]: 29% and 69%
Population Fragmented Nuclei (%) [6]: 15% and 10%
Population Healthy Nuclei (%) [6]: 68% and 70%
Population Hoechst High Intensity Objects (%) [6]: 11%
Population Membrane Permeable-Phenotype (%) [6]: 0%
Population Mitochondria Different-Phenotype (%) [6]: 64% and 70%
Population Mitotic Cells (%) [6]: 70% and 30%
Population Normal (%) [6]: 88%
Population Pyknosed Nuclei (%) [6]: 15% and 19%
Population Tubulin-Different-Phenotype (%) [6]: 2% and 11%
